Experimental data as given in ChEMBL document CHEMBL1157616, “Identification of 2-anilino-9-methoxy-5,7-dihydro-6H-pyrimido[5,4-d][1]benzazepin-6-ones as dual PLK1/VEGF-R2 kinase inhibitor chemotypes by structure-based lead generation” (J Med Chem, 2010).
Active and inactive are the calls of the source. No rule for the calls is given here.

Experiments:
[1] = molecular target: Vascular endothelial growth factor receptor 2 (Homo sapiens, UniProt P35968); assay: Inhibition of VEGFR2 assessed as [33Pi] incorporation by microplate scintillation counting in presence of 1 uM ATP
Vascular endothelial growth factor receptor 2, sequence (P35968 whole entry): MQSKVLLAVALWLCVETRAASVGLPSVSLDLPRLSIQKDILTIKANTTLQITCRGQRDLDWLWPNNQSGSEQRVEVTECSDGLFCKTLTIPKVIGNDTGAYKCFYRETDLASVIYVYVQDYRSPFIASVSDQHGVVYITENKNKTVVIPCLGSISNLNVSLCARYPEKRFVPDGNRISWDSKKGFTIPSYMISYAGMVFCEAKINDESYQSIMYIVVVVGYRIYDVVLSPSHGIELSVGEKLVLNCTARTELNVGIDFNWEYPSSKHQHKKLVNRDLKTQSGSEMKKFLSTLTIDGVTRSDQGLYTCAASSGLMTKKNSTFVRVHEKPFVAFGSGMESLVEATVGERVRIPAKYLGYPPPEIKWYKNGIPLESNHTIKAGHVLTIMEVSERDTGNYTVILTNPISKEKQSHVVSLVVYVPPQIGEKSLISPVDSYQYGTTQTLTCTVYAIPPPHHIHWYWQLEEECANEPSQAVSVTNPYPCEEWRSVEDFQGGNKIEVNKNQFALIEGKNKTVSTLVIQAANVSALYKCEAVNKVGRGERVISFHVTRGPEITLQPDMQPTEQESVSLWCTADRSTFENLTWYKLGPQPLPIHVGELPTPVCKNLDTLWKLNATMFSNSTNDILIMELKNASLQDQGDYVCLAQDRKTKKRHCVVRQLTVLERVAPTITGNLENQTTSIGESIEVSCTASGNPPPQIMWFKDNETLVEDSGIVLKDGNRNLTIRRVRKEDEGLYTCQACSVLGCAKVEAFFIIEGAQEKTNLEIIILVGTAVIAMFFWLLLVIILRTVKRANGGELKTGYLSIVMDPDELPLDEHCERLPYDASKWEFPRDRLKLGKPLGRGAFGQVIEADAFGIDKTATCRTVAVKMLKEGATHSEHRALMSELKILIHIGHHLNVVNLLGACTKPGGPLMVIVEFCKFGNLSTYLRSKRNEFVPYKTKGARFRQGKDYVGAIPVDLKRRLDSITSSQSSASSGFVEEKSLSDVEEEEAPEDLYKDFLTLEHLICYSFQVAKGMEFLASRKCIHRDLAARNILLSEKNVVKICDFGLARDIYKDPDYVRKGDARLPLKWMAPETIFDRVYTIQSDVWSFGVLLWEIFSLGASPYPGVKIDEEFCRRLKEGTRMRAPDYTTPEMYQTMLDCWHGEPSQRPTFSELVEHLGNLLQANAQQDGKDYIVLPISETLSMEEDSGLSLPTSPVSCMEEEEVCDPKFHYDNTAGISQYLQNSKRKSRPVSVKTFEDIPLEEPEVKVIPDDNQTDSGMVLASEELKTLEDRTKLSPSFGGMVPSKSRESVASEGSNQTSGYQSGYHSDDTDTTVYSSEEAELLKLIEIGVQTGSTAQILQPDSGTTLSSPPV
Outline: (§1)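 Substrates: Poly(Glu,Tyr)4:1 for VEGFR2; Poly(Glu,Tyr) or Poly(Ala,Glu,Lys,Tyr) for INS-R; RBER-CHKtide or casein for PLK1. Incubated 30 °C, 80 min, stopped with 2% H3PO4. Singlicate; activity referenced to no-enzyme and no-inhibitor controls.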

[2] = molecular target: Serine/threonine-protein kinase PLK1 (Homo sapiens, UniProt P53350); assay: Inhibition of PLK1 assessed as [33Pi] incorporation by microplate scintillation counting in presence of 1 uM ATP
Serine/threonine-protein kinase PLK1, sequence (P53350 whole entry): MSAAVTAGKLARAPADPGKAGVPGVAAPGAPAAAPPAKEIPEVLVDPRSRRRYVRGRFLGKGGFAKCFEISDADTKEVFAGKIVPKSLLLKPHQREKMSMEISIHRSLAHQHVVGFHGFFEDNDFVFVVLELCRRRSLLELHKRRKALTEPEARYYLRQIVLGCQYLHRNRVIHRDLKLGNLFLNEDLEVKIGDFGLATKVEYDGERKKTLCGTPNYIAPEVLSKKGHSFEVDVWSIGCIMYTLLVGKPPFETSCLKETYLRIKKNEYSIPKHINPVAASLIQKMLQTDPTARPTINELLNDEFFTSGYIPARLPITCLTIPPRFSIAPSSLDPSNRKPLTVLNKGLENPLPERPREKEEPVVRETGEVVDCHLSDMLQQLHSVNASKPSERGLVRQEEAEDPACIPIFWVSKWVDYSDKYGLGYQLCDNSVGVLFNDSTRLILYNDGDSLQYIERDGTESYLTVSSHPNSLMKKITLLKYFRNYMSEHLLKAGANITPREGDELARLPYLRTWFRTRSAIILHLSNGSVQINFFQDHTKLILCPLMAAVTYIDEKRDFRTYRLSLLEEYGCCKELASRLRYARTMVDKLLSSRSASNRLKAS

Insulin receptor = Insulin receptor (Homo sapiens, UniProt P06213); assay: Inhibition of INSR assessed as [33Pi] incorporation by microplate scintillation counting in presence of 1 uM ATP; outline: as §1
Insulin receptor, sequence (P06213 28-758 limits assumed): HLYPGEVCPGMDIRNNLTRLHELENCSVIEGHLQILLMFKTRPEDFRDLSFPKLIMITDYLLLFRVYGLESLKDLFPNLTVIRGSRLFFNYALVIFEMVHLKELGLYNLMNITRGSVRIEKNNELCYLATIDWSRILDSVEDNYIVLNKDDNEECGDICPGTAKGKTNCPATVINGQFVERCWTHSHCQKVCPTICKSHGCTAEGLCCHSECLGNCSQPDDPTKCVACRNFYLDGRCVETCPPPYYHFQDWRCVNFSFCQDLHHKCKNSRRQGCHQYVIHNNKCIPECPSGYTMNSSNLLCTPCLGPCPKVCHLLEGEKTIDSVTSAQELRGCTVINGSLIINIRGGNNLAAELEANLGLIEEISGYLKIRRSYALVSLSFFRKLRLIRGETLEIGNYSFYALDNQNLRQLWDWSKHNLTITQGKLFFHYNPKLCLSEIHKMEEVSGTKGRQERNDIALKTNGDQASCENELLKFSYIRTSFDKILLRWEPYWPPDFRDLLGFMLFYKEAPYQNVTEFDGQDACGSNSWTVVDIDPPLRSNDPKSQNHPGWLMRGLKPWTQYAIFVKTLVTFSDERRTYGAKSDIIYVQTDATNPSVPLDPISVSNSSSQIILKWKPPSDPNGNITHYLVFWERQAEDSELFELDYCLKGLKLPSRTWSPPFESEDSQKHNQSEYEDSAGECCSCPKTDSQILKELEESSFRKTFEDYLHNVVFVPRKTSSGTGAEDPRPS
Insulin receptor, sequence (P06213 763-1382 limits assumed): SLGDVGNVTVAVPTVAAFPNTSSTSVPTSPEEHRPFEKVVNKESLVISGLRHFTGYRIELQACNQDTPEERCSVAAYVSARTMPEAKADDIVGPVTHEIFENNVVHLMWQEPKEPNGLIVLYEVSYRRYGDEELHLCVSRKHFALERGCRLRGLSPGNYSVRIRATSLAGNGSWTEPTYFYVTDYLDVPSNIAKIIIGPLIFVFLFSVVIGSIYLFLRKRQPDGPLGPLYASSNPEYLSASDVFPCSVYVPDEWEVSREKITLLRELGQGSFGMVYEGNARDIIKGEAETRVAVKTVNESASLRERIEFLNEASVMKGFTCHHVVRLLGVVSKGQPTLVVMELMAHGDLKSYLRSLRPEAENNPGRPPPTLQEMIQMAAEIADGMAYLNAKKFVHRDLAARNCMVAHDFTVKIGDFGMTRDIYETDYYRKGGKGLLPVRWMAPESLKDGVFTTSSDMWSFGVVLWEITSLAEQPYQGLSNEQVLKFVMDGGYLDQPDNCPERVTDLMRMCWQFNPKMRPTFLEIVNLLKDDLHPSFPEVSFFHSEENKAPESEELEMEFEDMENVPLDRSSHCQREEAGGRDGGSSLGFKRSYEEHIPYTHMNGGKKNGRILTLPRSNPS

NCI60 = assay: Antiproliferative activity against human NCI60 cells at 10 uM after 48 hrs by sulforhodamine B assay; type: functional, cell-based
Outline: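 NCI 60-cell-line prescreen with compound given once at 10 μM. Cells grown in RPMI 1640 with 5% FBS and 2 mM L-glutamine, plated 24 h before dosing, then exposed 48 h at 37 °C. Fixed with cold TCA, stained with SRB, absorbance read at 515 nm, and percent growth taken relative to time-zero and control wells.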

Row | IC50 [1] [µM] | IC50 [2] [µM] | IC50 (Insulin receptor) [µM] | SMILES | Activity (NCI60)
1 | 0.29 | > 100 | > 100 | O=C1Cc2cnc(Nc3ccc(Br)cc3)nc2-c2ccccc2N1 | Active
2 | 2 | > 100 | > 100 | O=C1Cc2cnc3cc(-c4ccccc4)nn3c2-c2cnccc2N1 | Active
3 | > 100 | > 100 | > 100 | O=C1Cc2cc3c(=O)[nH]c(=O)[nH]c3nc2-c2ccccc2N1 | Active
4 | 0.33 | > 100 | 22 | O=C1Cc2cnc(Nc3ccc([N+](=O)[O-])cc3)nc2-c2ccccc2N1 | Active
5 | 0.53 | 14 | > 100 | O=C1Cc2cnc(Nc3ccccc3O)nc2-c2ccccc2N1 | Active
6 | 0.015 | 0.84 | > 100 | COc1ccc2c(c1)NC(=O)Cc1cnc(Nc3cccc(O)c3)nc1-2 | Active
7 | 0.67 | > 100 | > 100 | O=C1Cc2cnc(Nc3ccc(O)c(Cl)c3)nc2-c2ncccc2N1 | Active
8 | 16 | > 100 | > 100 | O=C1Cc2cnc3cc(-c4ccccc4)nn3c2-c2ncccc2N1 | Active
9 | 8.6 | > 100 | > 100 | COc1ccc2c(c1)NC(=O)Cc1cnc3ccnn3c1-2 | Active
10 | 0.4 | 15 | > 100 | O=C1Cc2cnc(Nc3ccc(I)cc3)nc2-c2ccccc2N1 | Active
11 | > 100 | > 100 | > 100 | O=C1Cc2cnc3ncnn3c2-c2ncccc2N1 | Active
12 | 57 | > 100 | > 100 | O=C1Cc2cnc(Nc3ccccc3Br)nc2-c2ccccc2N1 | Active
13 | 6.1 | 73 | > 100 | O=C1Cc2cnc(Nc3ccccc3Cl)nc2-c2ccccc2N1 | Active
14 | – | – | – | O=C1Cc2c([nH]c3ccc(Br)cc23)-c2ccccc2N1 | Active
15 | 0.13 | 2.6 | > 100 | O=C1Cc2cnc(Nc3ccc(O)cc3)nc2-c2cnccc2N1 | Active
16 | 12 | > 100 | > 100 | O=C1Cc2cnc3ccnn3c2-c2ccccc2N1 | Active
17 | 1.2 | 20 | > 100 | Cc1cc(O)ccc1Nc1ncc2c(n1)-c1ccccc1NC(=O)C2 | Active
18 | > 100 | > 100 | > 100 | O=C1Cc2cc3c(=O)[nH]c(=O)[nH]c3nc2-c2cnccc2N1 | Active
19 | > 100 | > 100 | > 100 | Cn1c(=O)c2cc3c(nc2n(C)c1=O)-c1ncccc1NC(=O)C3 | Active
20 | 2.7 | 55 | > 100 | O=C1Cc2cnc(Nc3ccc(O)cc3)nc2-c2ncccc2N1 | Active
21 | 87 | > 100 | > 100 | O=C1Cc2cnc3ccnn3c2-c2ncccc2N1 | Active
22 | 66 | > 100 | > 100 | O=C1Cc2cc3c(=O)[nH]c(=O)[nH]c3nc2-c2ncccc2N1 | Active
23 | 0.19 | > 100 | > 100 | Cc1ccc(Nc2ncc3c(n2)-c2ccccc2NC(=O)C3)cc1 | Active

Row | SMILES | IC50 [1] [µM] | IC50 [2] [µM] | IC50 (Insulin receptor) [µM] | Activity (NCI60)
24 | COc1ccc2c(c1)NC(=O)Cc1cnc(Nc3ccc(OC)c(O)c3)nc1-2 | 0.018 | 0.14 | > 100 | Active
25 | COc1ccc(Nc2ncc3c(n2)-c2ccc(OC)cc2NC(=O)C3)cc1 | 0.05 | 0.35 | > 100 | Active
